In the library only some 2% were active in any assay of this set; here they are far more common.
FGF22 binding = FGF22 (human) thermal shift binding; hit rate 1.5% among 340,000; activity (Tm shift, normalised), % at 9.99 µM; recombinant FGF22 thermal shift, SYPRO orange fluorescence; percent of sucrose octasulfate shift, DMSO zero; Q9HCT0; AID 651658;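 active means mean Tm shift, scaled 0 neutral to 100 positive control, at about 1.3% or above, every replicate too, limit read from the data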
VLA-4 inh = inhibition in a human VLA-4 binding assay. P13612. hit rate 0.2% among 330,000. inhibition, % (about 7 µM as worked out from the volumes in the protocol). AID 2557. VLA-4 expressing cells, ligand binding flow cytometry; in the data active means inhibition above about 50%
Target sequence (P13612 whole entry, looked up): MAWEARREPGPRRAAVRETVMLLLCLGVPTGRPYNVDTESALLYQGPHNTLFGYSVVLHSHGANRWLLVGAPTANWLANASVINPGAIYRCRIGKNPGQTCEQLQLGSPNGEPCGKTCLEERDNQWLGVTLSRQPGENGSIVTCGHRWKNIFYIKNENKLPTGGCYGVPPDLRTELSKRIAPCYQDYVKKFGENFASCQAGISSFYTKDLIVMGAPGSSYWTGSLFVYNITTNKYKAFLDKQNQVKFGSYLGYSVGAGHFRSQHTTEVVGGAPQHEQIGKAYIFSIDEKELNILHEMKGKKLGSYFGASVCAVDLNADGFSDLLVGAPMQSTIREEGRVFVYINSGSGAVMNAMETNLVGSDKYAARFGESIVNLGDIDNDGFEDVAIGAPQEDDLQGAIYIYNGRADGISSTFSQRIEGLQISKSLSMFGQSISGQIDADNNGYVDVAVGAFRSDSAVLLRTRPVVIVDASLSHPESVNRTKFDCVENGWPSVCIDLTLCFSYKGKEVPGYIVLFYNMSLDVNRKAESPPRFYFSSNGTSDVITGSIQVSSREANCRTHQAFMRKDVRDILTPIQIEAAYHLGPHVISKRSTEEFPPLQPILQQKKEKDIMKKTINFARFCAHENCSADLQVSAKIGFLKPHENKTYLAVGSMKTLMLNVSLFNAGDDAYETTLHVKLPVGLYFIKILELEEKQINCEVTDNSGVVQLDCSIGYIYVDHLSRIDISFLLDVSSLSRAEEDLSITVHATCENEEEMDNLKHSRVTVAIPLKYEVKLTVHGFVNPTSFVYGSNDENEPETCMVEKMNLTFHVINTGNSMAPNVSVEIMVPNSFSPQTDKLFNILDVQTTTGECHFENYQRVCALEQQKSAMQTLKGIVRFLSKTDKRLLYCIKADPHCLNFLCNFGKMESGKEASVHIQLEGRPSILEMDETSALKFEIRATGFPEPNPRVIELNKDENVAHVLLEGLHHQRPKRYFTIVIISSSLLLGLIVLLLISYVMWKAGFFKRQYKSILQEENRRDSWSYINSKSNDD
Granule exo inh = blocks lytic granule exocytosis | TALL-104 LAMP-1 surface exposure, flow cytometry; cells stimulated with thapsigargin and PMA | inhibition, % at 10 µM | hit rate 0.66% among 360,000 | AID 651702;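 active means inhibition above about 55%, limit read from the data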
ABCB6 inh MLPCN = human ABCB6 transporter inhibition | K562-ABCB6 porphyrin accumulation, flow cytometry, 1 h; stronger effect = lower value | fluorescence ratio to DMSO, % at 10 µM | hit rate 0.19% among 360,000 | AID 602162;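 active means fluorescence ratio to DMSO below 75%, the collection mean minus 3 SD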;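 further: signal is porphyrin accumulated inside mitochondria; 100% equals median channel fluorescence of DMSO control wells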
DAGLB inh = diacylglycerol lipase beta (human) inhibition | HEK293T DAGLB membrane lysate, EnzChek fluorogenic substrate | inhibition, % at 5.17 µM | hit rate 0.059% among 340,000; in the data active means inhibition above about 34%;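 further: 0% = enzyme with vehicle and 100% = wells lacking enzyme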
MT1-MMP act inh = MT1-MMP (human) activation inhibition. HT1080 RFP-PRO-GFP cells, GFP/RFP ratio fluorescence, overnight; percent of plate control window, DMSO zero. GFP/RFP ratio change, % at 20 µM. hit rate 0.061% among 360,000;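 active means GFP/RFP ratio change of at least 30% with cell ATP level not reduced by more than half and red fluorescence within 50% of control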
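Assay system – RFP-PRO-GFP reporter HT1080 cells · Compound dosing – single dose of 20 µM compound, 1% DMSO final · Incubation – overnight compound exposure at 37 °C · Measure – GFP/RFP fluorescence ratio · Benchmarks – DMSO wells and RFP-L50D-GFP cells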
Active calls of the source: *; ? = inconclusive; . = no result shown.

SMILES	FGF22 binding	VLA-4 inh	Granule exo inh	ABCB6 inh MLPCN	DAGLB inh	MT1-MMP act inh
O=C(NCCCO)c1ccc2nc(-c3ccco3)c(-c3ccco3)nc2c1	43*	.	1	101	2	-2
CC(C)NC(=O)Nc1ccc2c(c1)CC(=O)N([C@@H](C)CO)C[C@@H](C)[C@H](CN(C)C(=O)Nc1ccc(C(F)(F)F)cc1)O2	0	.	.	.	.	.
Cc1ccsc1/C=N\NC(=O)CC(=O)NCc1ccccc1	43*	-17	4	100	-2	4
O=C(COc1ccc(F)cc1)Nc1ccc2c(c1)OCCO2	0	18	-7	107	-12	3
CCOc1ccc(Oc2c(/C=N/NC(N)=O)c(C)nn2-c2ccccc2)cc1	0	6	-2	94	-1	-6
CCOC(=O)c1c(NC(=O)c2ccccc2)sc2c(O)c(CN(CC)CC)ccc12	.	-14	4	69*	1	1
O=C(CCSc1nnc(-c2ccncc2)o1)Nc1cccc(Cl)c1	0	0	-1	86	-2	3
CCN1CCCC1CNC(=O)c1ccc2c(c1)NC(=O)/C(=C\c1ccc(C)cc1)S2 (centres undefined)	0	8	61*	100	5	-1
CCCNC(=O)Nc1ccc2c(c1)OC[C@H](C)N(Cc1ccc(-c3ccccn3)cc1)C[C@H](C)[C@@H](OC)CN(C)C2=O	0	.	.	.	.	.
C[C@H]1CN([C@@H](C)CO)C(=O)c2cccc(NC(=O)NC3CCCCC3)c2O[C@@H]1CN(C)S(C)(=O)=O	0	.	.	.	.	.
COc1ccc(CC(CC(=O)O)C(=O)NCc2ccccc2)cc1 (centres undefined)	1	0	-1	96	-2	2
COC(=O)c1sccc1NC(=O)c1cnc2cc(C)nn2c1C	43*	-12	-5	100	-1	0
Cc1noc(C)c1S(=O)(=O)Nc1ccc2c(c1)C(=O)N([C@@H](C)CO)C[C@H](C)[C@@H](CN(C)Cc1ccc3c(c1)OCO3)OCCCC[C@@H](C)O2	0	.	.	.	.	.
O=[N+]([O-])c1ccccc1S(=O)(=O)N/C(=N/S(=O)(=O)c1ccccc1)c1ccccc1	43*	0	1	103	4	-2
O=C(Nc1c(Cl)ccc2nsnc12)c1ccco1	44*	4	?	103	-1	-6
COc1ccc2c3c(n(C)c2c1)[C@H](CO)N(C(=O)C1CC1)CC31CCN(C(=O)c2ccncc2)CC1	0	.	.	.	.	.
COc1ccc2c3c(n(C)c2c1)[C@@H](CO)N(Cc1ccc(Cl)cc1)CC31CCN(CC2CC2)CC1	0	.	.	.	.	.
Cc1cc(C)c(/C=N/NC(=O)c2nnn(-c3nonc3N)c2CN2CCC(C)CC2)c(C)c1	0	-1	82*	100	-5	-4
CCCCc1cn(C[C@H](Cc2ccccc2)NC(=O)N[C@H](CO)CCc2oc(C(C)=O)c(C(=O)OC)c2C(=O)OC)nn1	1	.	.	.	.	.
CC(C)C[C@H]1CN=C(Nc2ccccc2)N1CC1CCC(C(C)(C)C)CC1 (some centres undefined)	.	34	93*	97	3	-5
COc1ccccc1S(=O)(=O)N1CC[C@@H]2[C@H]1c1cc(-c3ccccc3F)ccc1N(C)[C@H]2CO	0	.	.	.	.	.
Cc1cccc(OCC(O)CNC(=O)c2ccccc2C(=O)O)c1 (centres undefined)	.	3	-2	93	-1	-3
Cc1nc(S/C(=C/c2ccc(OCc3ccc(C(=O)O)cc3)cc2)C(=O)O)n[nH]1	1.5*	-2	-2	98	-2	-4
CN1[C@@H]2c3ccc(-c4cccc(F)c4)c(=O)n3C[C@H]1[C@H](CO)[C@H]2C(=O)NCc1ccccc1	0	.	.	.	.	.
C[C@H](CO)N1C[C@H](C)[C@H](CN(C)CC2CCCCC2)Oc2ccc(NC(=O)Nc3ccc(C(F)(F)F)cc3)cc2CC1=O	0	.	.	.	.	.
SMILES	FGF22 binding	VLA-4 inh	Granule exo inh	ABCB6 inh MLPCN	DAGLB inh	MT1-MMP act inh
OC(CNC1Cc2ccccc2C1)COc1ccc(Cl)cc1 (centres undefined)	0	1	-4	101	-1	0
Cc1ccc(SCCN)cc1C	43*	7	1	94	0	-3
CCOc1c2ccc(C(=O)NCc3cc(C(F)(F)F)cc(C(F)(F)F)c3)cc2nn1CCOC	0	17	-2	93	-4	6
O=C(COC(=O)c1ccccn1)Nc1ccccc1OC(F)F	43*	18	-3	93	-2	-2
CCN(c1ccc(NC(=O)COC(=O)c2ccc(C)s2)cc1)C(C)C	43*	-11	12	100	-7	3
CC(C)OCCCNC1=C(Cl)C(=O)c2ccccc2C1=O	0	16	4	95	.	7
Cc1nc(CNC(=O)c2cc(COc3c(F)cccc3F)on2)cs1	0	8	-9	95	-2	14
CS(=O)(=O)Nc1ccc2c(c1)[C@H]1C[C@H](CC(=O)NCC(F)(F)F)O[C@@H](CO)[C@H]1O2	1	.	.	.	.	.
CCOC(=O)[C@@H]1[C@H]2COc3ccccc3[C@@H]2N2C(=O)N(c3ccc(C)cc3)C(=O)[C@@]12C	0	19	21	92	-4	4
O=C(CCc1ccccc1)OCC(=O)c1ccc(Br)cc1	43*	-1	-4	93	-6	-2
CCN(CC(=O)Nc1ccc(C)c(F)c1)CC(=O)NC(C)(C)C	43*	14	3	98	1	1
COc1ccc(-c2cnc3c(c2)C(=O)N([C@@H](C)CO)C[C@@H](C)[C@H](CN(C)Cc2ccccc2)O3)cc1	0	.	.	.	.	.
CC(/C=N/N1CCN(c2ccccn2)CC1)=C\c1ccccc1	0	7	76*	96	-2	4
O=C(NCCNC(=O)c1ccc(-c2cc(Cl)ccc2Cl)o1)c1cnccn1	44*	.	11	89	-4	3
CN1N=C(C(F)(F)F)CC1=O	44*	-7	-1	90	0	3
Cc1ccc(S(=O)(=O)Nc2ccc3c(c2)CC(=O)N([C@H](C)CO)C[C@@H](C)[C@@H](CN(C)S(C)(=O)=O)O3)cc1	0	.	.	.	.	.

Bioassay records from PubChem BioAssay.
